In ChEMBL document CHEMBL1129798, “Analogues of 10-deazaaminopterin and 5-alkyl-5,10-dideazaaminopterin with the 4-substituted 1-naphthoyl group in the place of 4-substituted benzoyl” (J Med Chem, 1996):

Legend:
HL-60 = test: In vitro cell growth inhibitory activity against HL60 cell line; assay type: functional, cell-based; conditions: Homo sapiens
L1210 = test: In vitro cell growth inhibitory activity against L1210 cell line; assay type: functional, cell-based; conditions: Mus musculus
CCRF S-180 = test: In vitro cell growth inhibitory activity against S180 cell line; assay type: functional, cell-based; conditions: Mus musculus
Mus musculus [1] = test: Compound was compared with MTX for in vivo activity against mammary adenocarcinoma E0771 infected mice at a dose of 24 mg/kg; T/C Treated to Control; assay type: functional
Summary of the method: (§1)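 E0771 mammary adenocarcinoma carried in mice, five mice per test group, with an untreated control group. Dosage is given in mg/kg. Average body weight change (g) and average tumor volume (mm3) were recorded at day 10. T/C is expressed relative to the control group.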

Mus musculus [2] = test: Compound was compared with MTX for in vivo activity against mammary adenocarcinoma E0771 infected mice at a dose of 48 mg/kg; T/C Treated to Control; assay type: functional; summary of the method: as §1

| Structure (SMILES) | IC50 (HL-60) | IC50 (L1210) | IC50 (CCRF S-180) | T/C (Mus musculus [1]) | T/C (Mus musculus [2]) |
| --- | --- | --- | --- | --- | --- |
| Cc1c(CCc2ccc(C(=O)NC(CCC(=O)O)C(=O)O)c3ccccc23)cnc2nc(N)nc(N)c12 (stereo unspecified) | 9.4 nM | 8.8 nM | 29 nM |  |  |
| CCc1c(CCc2ccc(C(=O)NC(CCC(=O)O)C(=O)O)c3ccccc23)cnc2nc(N)nc(N)c12 (stereo unspecified) | 9.8 nM | 9 nM | 29 nM |  |  |
| Nc1nc(N)c2nc(CCc3ccc(C(=O)NC(CCC(=O)O)C(=O)O)c4ccccc34)cnc2n1 (stereo unspecified) | 1.1 nM | 1.5 nM | 1.7 nM | 96% | 52% |
